This note sets out measurements from ChEMBL document CHEMBL1145213, “Lipopolysaccharide sequestrants: structural correlates of activity and toxicity in novel acylhomospermines” (J Med Chem, 2005).

In assay [1] the test system is Lipopolysaccharide (LPS). As to the kind of experiment: Effective dose required for binding to lipopolysaccharide using Fluorescence Displacement Assay; Range is ~1-2 uM. An outline of the steps:
(§1)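 BODIPY-TR-cadaverine displacement from LPS. Compounds from 5 mM DMSO stocks were serially diluted two-fold in 50 mM Tris pH 7.4 down to 0.596 nM final. An LPS/probe mixture was added and end-point fluorescence was read at 620 nm; probe de-quenching reports binding. ED50 was computed from displacement curves, with polymyxin B as the reference on every plate.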

The species entered for another assay is Homo sapiens. As to the kind of experiment: Inhibitory concentration required to inhibit LPS-induced TNF-alpha production in ex vivo human whole blood assay. The assay is classed as functional, organism-based. An outline of the steps:
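Fresh EDTA-anticoagulated whole blood from healthy volunteers was mixed with an equal volume of 20 ng/ml E. coli O111:B4 LPS plus graded compound concentrations diluted in saline and incubated for 4 h. TNF-α was quantified by a multiplexed flow-cytometric cytokine bead array against recombinant cytokine standards. IC50 was derived from dose-response.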

In assay [2] the test system is Mus musculus. As to the kind of experiment: Protection of LPS-induced lethality in mice was determined after administration of 10 ug and activity expressed as dead/total (5/5). The class given is functional.
In assay [3] the test system is Mus musculus. As to the kind of experiment: Protection of LPS-induced lethality in mice was determined after administration of 50 ug and activity expressed as dead/total (5/5). The class given is functional.
The test system of assay [4] is Mus musculus. The assay is described as follows: Protection of LPS-induced lethality in mice was determined after administration of 0 ug and activity expressed as dead/total (5/5). The assay is classed as functional.
For assay [5], the system named is Mus musculus. As to the kind of experiment: Protection of LPS-induced lethality in mice was determined after administration of 100 ug and activity expressed as dead/total (4/5). The class given is functional.
The test system of assay [6] is Mus musculus. The assay is described as follows: Protection of LPS-induced lethality in mice was determined after administration of 200 ug and activity expressed as dead/total (1/5). The class given is functional.
In assay [7] the test system is Lipopolysaccharide (LPS). As to the kind of experiment: Effective dose required for binding to lipopolysaccharide using Fluorescence Displacement Assay. An outline of the steps: as §1
Assay [8] can be described thus: In vitro inhibitory concentration required to inhibit LPS-induced nitric oxide production in J774A.1 cells. The class given is functional, cell-based. To be noted: Mus musculus, J774.A1. An outline of the steps: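 Murine J774A.1 macrophages were plated at ~10^5/ml and stimulated with 10 ng/ml LPS. Serially diluted compounds were added at the same time, with polymyxin B as reference, and cells were incubated for 16 h. Nitrite in the supernatant was measured by Griess reaction (15 min, room temperature, dark; A535) against a sodium nitrite standard curve. IC50 was taken from dose-response. Viability was checked in parallel by XTT.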

The test system of assay [9] is Mus musculus. The assay is described as follows: Protection of LPS-induced lethality in mice was determined after administration of 50 ug and activity expressed as dead/total (4/5). The assay is classed as functional.
The subject of assay [10] is Mus musculus. The assay is described as follows: Protection of LPS-induced lethality in mice was determined after administration of 100 ug and activity expressed as dead/total (2/5). The class given is functional.
Assay [11] has as its system Mus musculus. As to the kind of experiment: Protection of LPS-induced lethality in mice was determined after administration of 500 ug and activity expressed as dead/total (4/5). The assay is classed as functional.
The test system of assay [12] is Mus musculus. The assay is described as follows: Protection of LPS-induced lethality in mice sensitized by D-galactosamine was determined after 200 ug administered ip at -2 hour and activity expressed as dead/total (0/5). The assay is classed as functional.
The subject of assay [13] is Mus musculus. The assay is described as follows: Protection of LPS-induced lethality in mice was determined after administration of 200 ug and activity expressed as dead/total (0/5). The assay is classed as functional.
Assay [14] has as its system Mus musculus. The assay is described as follows: Protection of LPS-induced lethality in mice sensitized by D-galactosamine was determined after 200 ug administered ip at 0 hour and activity expressed as dead/total (0/5). The class given is functional.
The subject of assay [15] is Mus musculus. The assay is described as follows: Protection of LPS-induced lethality in mice sensitized by D-galactosamine was determined after 200 ug administered ip at -6 hour and activity expressed as dead/total (1/5). The assay is classed as functional.
In assay [16] the test system is Mus musculus. The assay is described as follows: Protection of LPS-induced lethality in mice sensitized by D-galactosamine was determined after 200 ug administered ip at -4 hour and activity expressed as dead/total (1/5). The class given is functional.
For assay [17], the system named is Mus musculus. The assay is described as follows: Protection of LPS-induced lethality in mice was determined after administration of 100 ug and activity expressed as dead/total (0/5). The assay is classed as functional.
The subject of assay [18] is Mus musculus. The assay is described as follows: Protection of LPS-induced lethality in mice sensitized by D-galactosamine was determined after 200 ug administered ip at 2 hour and activity expressed as dead/total (4/5). The assay is classed as functional.
Assay [19] concerns the target Lipopolysaccharide (LPS). The assay is described as follows: Dissociation constant against lipopolysaccharide. An outline of the steps:
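Isothermal titration calorimetry at 37 °C in 50 mM Tris pH 7.4, ligand and LPS in the same buffer. E. coli O111:B4 LPS was titrated in 35 injections at 360 s intervals into the cell holding the acylhomospermine, with stirring at 310 rpm. Controls injected LPS into buffer. KD was obtained from fitting the binding isotherm.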

The subject of assay [20] is Mus musculus. The assay is described as follows: Protection of LPS-induced lethality in mice was determined after administration of 50 ug and activity expressed as dead/total (2/5). The class given is functional.
Assay [21] deals with Mus musculus. As to the kind of experiment: Protection of LPS-induced lethality in mice sensitized by D-galactosamine was determined after 200 ug administered ip at 1 hour and activity expressed as dead/total (5/5). The class given is functional.

A value given as a limit tells only on which side of the number the result lay.

The molecule `CCCCCCCCCC(=O)NCCCN(CCCN(CCCCN(CCCNC(=O)OC(C)(C)C)C(=O)OC(C)(C)C)C(=O)OC(C)(C)C)C(=O)OC(C)(C)C` had an ED50 with Lipopolysaccharide (LPS) [1] of under 2 µM.

As a reminder, the IC50 is the concentration that gives 50% inhibition. Regarding `CCCCCCCCC(=O)NCCCNCCCNCCCCNCCCNCCCNC(=O)CCCCCCCC`, the IC50 in the assay listed under Homo sapiens worked out at 4.88 µM; in assay [8] it was 2.05 µM. In addition, the Dead was 5 in the assay with Mus musculus [2]; 5 in the assay with Mus musculus [3]; 5 in the assay on Mus musculus [4]; 4 with Mus musculus [5]; 1 with Mus musculus [6]. Further, the ED50 in the assay on Lipopolysaccharide (LPS) [7] was 0.33 µM.

As to `CCCCCCCCCCCC(=O)NCCCNCCCNCCCCNCCCNCCCNC(=O)CCCCCCCCCCC`, the IC50 came out at 9.19 µM in the assay listed under Homo sapiens and 1.44 µM in assay [8]. In addition, the Dead amounted to 4 in the assay on Mus musculus [9]; 5 in the assay with Mus musculus [4]; 1 with Mus musculus [6]; 2 in the assay with Mus musculus [10]; 4 in the assay on Mus musculus [11]. This molecule had an ED50 in the assay on Lipopolysaccharide (LPS) [7] of 6.87 µM.

POLYMYXIN B yielded an ED50 in the assay on Lipopolysaccharide (LPS) [7] of 1.2 µM.

Consider `CCCCCCCCCC(=O)NCCCNCCCNCCCCNCCCN`, for which the IC50 turned out to be 16.5 µM in the assay listed under Homo sapiens and 23.5 µM in assay [8]. The molecule further showed an ED50 in the assay with Lipopolysaccharide (LPS) [7] of 1.08 µM.

With `CCCCCCCCCCCCCCC(=O)NCCCNCCCNCCCCNCCCN`, the figures for the half-inhibitory concentration (IC50) (in the assay listed under Homo sapiens; in [8]) were 2.27 µM and 3.69 µM, respectively. Moreover, in the assay on Lipopolysaccharide (LPS) [7], the ED50 was 1.35 µM.

In the case of `CCCCCCCCCCCCCCCCCCC(=O)NCCCNCCCNCCCCNCCCNCCCNC(=O)CCCCCCCCCCCCCCCCCC`, the results for the IC50 (in the assay listed under Homo sapiens; in assay [8]) were 120 µM and 13.9 µM, respectively. The ED50 in the assay on Lipopolysaccharide (LPS) [7] was found to be 66.7 µM.

For the molecule `CCCCCCCCC(=O)NCCCNCCCNCCCCNCCCN`, the IC50 worked out at 31.1 µM in the assay listed under Homo sapiens and 52.5 µM in assay [8]. Besides, the ED50 with Lipopolysaccharide (LPS) [7] amounted to 0.92 µM.

As for `CC(=O)NCCCN(CCCN(CCCCN(CCCNC(=O)OC(C)(C)C)C(=O)OC(C)(C)C)C(=O)OC(C)(C)C)C(=O)OC(C)(C)C`, in the assay with Lipopolysaccharide (LPS) [1], the ED50 was under 2 µM.

On to `CCCCCCCCCCCCCCC(=O)NCCCNCCCNCCCCNCCCNCCCNC(=O)CCCCCCCCCCCCCC`, for which the IC50 in the assay listed under Homo sapiens was found to be 63.1 µM; in [8] it was 10.1 µM. The same molecule returned an ED50 with Lipopolysaccharide (LPS) [7] of 8.67 µM.

The molecule `CC(C)(C)OC(=O)NCCCN(CCCCN(CCCN(CCCN)C(=O)OC(C)(C)C)C(=O)OC(C)(C)C)C(=O)OC(C)(C)C` had an ED50 with Lipopolysaccharide (LPS) [1] of under 2 µM.

Turning to `CCCCCCCCCCCCCCC(=O)NCCCN(CCCN(CCCCN(CCCNC(=O)OC(C)(C)C)C(=O)OC(C)(C)C)C(=O)OC(C)(C)C)C(=O)OC(C)(C)C`, in the assay on Lipopolysaccharide (LPS) [1], the ED50 was under 2 µM.

Usually Kd stands for the equilibrium constant for the complex coming apart. Lower therefore signals tighter binding. Regarding `CCCCCCCCCCCCCCCCC(=O)NCCCNCCCNCCCCNCCCN`, the Dead in the assay on Mus musculus [12] was 0; in the assay on Mus musculus [13] it was 0; in the assay with Mus musculus [2], 5; in the assay on Mus musculus [14] it was 0; with Mus musculus [15], 1; in the assay on Mus musculus [16], 1. Moreover, the Dead in the assay with Mus musculus [4] was determined as 5; with Mus musculus [17] it was 0; with Mus musculus [18] it was 4; in the assay on Mus musculus [20], 2; with Mus musculus [21] it was 5. For the same molecule, the IC50 in the assay filed under Homo sapiens was 1.91 µM; in assay [8] it was 4.22 µM. This molecule gave an ED50 with Lipopolysaccharide (LPS) [7] of 1.37 µM. Further, at Lipopolysaccharide (LPS) [19], binding was put at a Kd of 1.21 µM.

In the case of `CCCCCCCCCC(=O)NCCCNCCCNCCCCNCCCNCCCNC(=O)CCCCCCCCC`, the concentration for half-maximal inhibition (IC50) in the assay listed under Homo sapiens was 10 µM; in assay [8], 1.47 µM. This molecule also showed an ED50 with Lipopolysaccharide (LPS) [7] of 0.76 µM.

With `CC(=O)NCCCNCCCNCCCCNCCCN`, the IC50 in the assay listed under Homo sapiens was determined as 36.6 µM; in assay [8], 171 µM. The ED50 in the assay with Lipopolysaccharide (LPS) [7] came to 107 µM.

In turn, `CCCCCCCCCCCCCCCCC(=O)NCCCN(CCCN(CCCCN(CCCNC(=O)OC(C)(C)C)C(=O)OC(C)(C)C)C(=O)OC(C)(C)C)C(=O)OC(C)(C)C` registered an ED50 with Lipopolysaccharide (LPS) [1] of under 2 µM.

In the case of `CCCCCCCCCCCCCCCCC(=O)NCCCNCCCNCCCCNCCCNCCCNC(=O)CCCCCCCCCCCCCCCC`, the IC50 came to 37.1 µM in the assay listed under Homo sapiens and 14.2 µM in [8]. This molecule also yielded an ED50 with Lipopolysaccharide (LPS) [7] of 52.5 µM.

As for `NCCCNCCCCNCCCN`, the ED50 in the assay with Lipopolysaccharide (LPS) [1] is under 2 µM.

The molecule `CCCCCCCCCCCCCCCCCCC(=O)NCCCN(CCCN(CCCCN(CCCNC(=O)OC(C)(C)C)C(=O)OC(C)(C)C)C(=O)OC(C)(C)C)C(=O)OC(C)(C)C` gave an ED50 in the assay on Lipopolysaccharide (LPS) [1] of under 2 µM.

Regarding `CCCCCCCCCCCCCCCCCCC(=O)NCCCNCCCNCCCCNCCCN`, the IC50 in the assay listed under Homo sapiens was found to be 2.31 µM; in assay [8], 4.35 µM. In the assay on Lipopolysaccharide (LPS) [7], this molecule showed an ED50 of 2.44 µM.

In the assay on Lipopolysaccharide (LPS) [1], `CCCCCCCCC(=O)NCCCN(CCCN(CCCCN(CCCNC(=O)OC(C)(C)C)C(=O)OC(C)(C)C)C(=O)OC(C)(C)C)C(=O)OC(C)(C)C` displayed an ED50 of under 2 µM.
